From ChEMBL document CHEMBL2086281, “Design, synthesis and 3D-QSAR analysis of novel 2-hydrazinyl-4-morpholinothieno[3,2-d]pyrimidine derivatives as potential antitumor agents” (Eur J Med Chem, 2012)

Key:
HT-29 [1] = assay: Cytotoxicity against human HT-29 cells assessed as growth inhibition after 72 hrs by MTT assay; assay type: functional, cell-based; conditions: HT-29, 72 h
In short: (§1)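 Cells grown in MEM with 10% FBS. About 4×10^3 cells/well were pre-incubated for 24 h at 37 °C in 5% CO₂, then exposed to compound at the indicated final concentrations for 72 h. MTT was added to 5 µg/mL final for 4 h at 37 °C. Formazan was dissolved in DMSO and read at 492 nm, with 630 nm as reference. IC50 is the mean of three determinations.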

NCI-H460 [2] = assay: Cytotoxicity against human H460 cells assessed as growth inhibition after 72 hrs by MTT assay; assay type: functional, cell-based; conditions: NCI-H460, 72 h
In short: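 Cells grown in MEM with 10% FBS. About 4×10^3 cells/well were pre-incubated for 24 h at 37 °C in 5% CO₂, then exposed to compound at the indicated final concentrations for 72 h. MTT was added to 5 µg/mL final for 4 h at 37 °C. IC50 is the mean of three determinations.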

MDA-MB-231 [3] = assay: Cytotoxicity against human MDA-MB-231 cells assessed as growth inhibition after 72 hrs by MTT assay; assay type: functional, cell-based; conditions: MDA-MB-231, 72 h; in short: as §1
A549 = assay: Cytotoxicity against human A549 cells assessed as growth inhibition after 72 hrs by MTT assay; assay type: functional, cell-based; conditions: A549, 72 h; in short: as §1
MDA-MB-231 [4] = assay: Ratio of GDC-0941 IC50 to compound IC50 for human MDA-MB-231 cells assessed as growth inhibition after 72 hrs by MTT assay; assay type: functional
NCI-H226 = assay: Cytotoxicity against human NCI-H226 cells assessed as growth inhibition after 72 hrs by MTT assay; assay type: functional, cell-based; conditions: NCI-H226, 72 h; in short: as §1
NCI-H1975 = assay: Cytotoxicity against human NCI-H1975 cells assessed as growth inhibition after 72 hrs by MTT assay; assay type: functional, cell-based; conditions: NCI-H1975, 72 h; in short: as §1
HepG2 = assay: Cytotoxicity against human HepG2 cells assessed as growth inhibition after 72 hrs by MTT assay; assay type: functional, cell-based; conditions: HepG2, 72 h; in short: as §1
[5] = Cytotoxicity against human U87MG cells assessed as growth inhibition after 72 hrs by MTT assay; assay type: functional, cell-based, U-87MG ATCC; conditions: U-87 MG; in short: as §1
NCI-H460 [6] = assay: Ratio of GDC-0941 IC50 to compound IC50 for human H460 cells assessed as growth inhibition after 72 hrs by MTT assay; assay type: functional
SGC-7901 = assay: Cytotoxicity against human SGC7901 cells assessed as growth inhibition after 72 hrs by MTT assay; assay type: functional, cell-based; conditions: SGC-7901, 72 h; in short: as §1
HT-29 [7] = assay: Ratio of GDC-0941 IC50 to compound IC50 for human HT-29 cells assessed as growth inhibition after 72 hrs by MTT assay; assay type: functional

Row | SMILES | IC50 (HT-29 [1]) | IC50 (NCI-H460 [2]; read-out: IC50) | IC50 (NCI-H460 [2]; read-out: pIC50 (converted)) | IC50 (MDA-MB-231 [3]) | IC50 (A549) | Ratio IC50 (MDA-MB-231 [4]) | IC50 (NCI-H226) | IC50 (NCI-H1975) | IC50 (HepG2) | IC50 [5] | Ratio IC50 (NCI-H460 [6]) | IC50 (SGC-7901) | Ratio IC50 (HT-29 [7])
1 | Clc1ccccc1Cn1cc(/C=N/Nc2nc(N3CCOCC3)c3sccc3n2)c2ccccc21 | > 100 µM | 3.98 µM | 3.98 µM | > 100 µM | – | – | – | – | – | – | – | – | –
2 | Fc1cccc(Cn2cc(/C=N/Nc3nc(N4CCOCC4)c4sccc4n3)c3ccccc32)c1 | 0.39 µM | 0.23 µM | 0.224 µM | 1.11 µM | 8.7 µM | 66.5 | 0.91 µM | 19 µM | 1.1 µM | 12.6 µM | 3.8 | 0.8 µM | 1.7
3 | Clc1cccc(Cn2c(/C=N/Nc3nc(N4CCOCC4)c4sccc4n3)nc3ccccc32)c1Cl | 6.46 µM | 37.1 µM | 37.2 µM | > 100 µM | – | – | – | – | – | – | – | – | –
4 | CC(C)(O)c1cc2nc(N/N=C/c3cn(Cc4ccc(F)cc4)c4ccccc34)nc(N3CCOCC3)c2s1 | 1.01 µM | 1.1 µM | 1.1 µM | 1.53 µM | – | – | – | – | – | – | – | – | –
5 | Clc1cccc(Cn2c(/C=N/Nc3nc(N4CCOCC4)c4sccc4n3)nc3ccccc32)c1 | 1.01 µM | 4.56 µM | 4.57 µM | 37.7 µM | – | – | – | – | – | – | – | – | –
6 | C(=N\Nc1nc(N2CCOCC2)c2sccc2n1)/c1cn(Cc2ccccc2)c2ccccc12 | 4.7 µM | 1.41 µM | 1.41 µM | 12.4 µM | – | – | – | 42.7 µM | – | > 100 µM | – | – | –
7 | Clc1cccc(Cn2cc(/C=N/Nc3nc(N4CCOCC4)c4sccc4n3)c3ccccc32)c1 | 2.98 µM | 0.54 µM | 0.537 µM | 9.74 µM | – | – | – | > 100 µM | – | 5.96 µM | – | – | –
8 | NNc1nc(N2CCOCC2)c2sccc2n1 | 23.4 µM | 42.2 µM | – | 63.8 µM | – | – | – | – | – | – | – | – | –
9 | CC(C)(C)c1ccc(Cn2c(/C=N/Nc3nc(N4CCOCC4)c4sccc4n3)nc3ccccc32)cc1 | 4.18 µM | 3.62 µM | 3.63 µM | 8.17 µM | – | – | – | – | – | – | – | – | –
10 | CC(C)(O)c1cc2nc(N/N=C/c3cn(Cc4ccc(C#N)cc4)c4ccccc34)nc(N3CCOCC3)c2s1 | 2.54 µM | 4.53 µM | 4.57 µM | 6.31 µM | – | – | – | – | – | – | – | – | –
11 | C=CCc1cccc(/C=N/NC(=O)CN2CCN(Cc3ccccc3)CC2)c1O [PAC-1] | 0.97 µM | 3.57 µM | – | 6.11 µM | – | – | – | – | – | – | – | – | –
12 | CC(C)(O)c1cc2nc(N/N=C/c3cn(Cc4cccc(Cl)c4)c4ccccc34)nc(N3CCOCC3)c2s1 | 0.87 µM | 0.84 µM | 0.832 µM | 3.22 µM | – | – | – | 23.8 µM | – | 8.91 µM | – | – | –
13 | CC(C)(O)c1cc2nc(N/N=C/c3cn(Cc4cccc(F)c4)c4ccccc34)nc(N3CCOCC3)c2s1 | 0.38 µM | 0.42 µM | 0.427 µM | 7.2 µM | – | – | – | 19.7 µM | – | 7.82 µM | – | – | –
14 | Clc1ccccc1Cn1c(/C=N/Nc2nc(N3CCOCC3)c3sccc3n2)nc2ccccc21 | 0.4 µM | 79.4 µM | 79.4 µM | > 100 µM | – | – | – | – | – | – | – | – | –
15 | CC(C)(O)c1cc2nc(NN)nc(N3CCOCC3)c2s1 | 56.2 µM | 29.7 µM | – | > 100 µM | – | – | – | – | – | – | – | – | –
16 | CC(C)(C)c1ccc(Cn2cc(/C=N/Nc3nc(N4CCOCC4)c4sccc4n3)c3ccccc32)cc1 | 1.69 µM | 0.38 µM | 0.38 µM | 1.43 µM | – | – | – | 8 µM | – | 11.2 µM | – | – | –
17 | Clc1ccc(Cn2cc(/C=N/Nc3nc(N4CCOCC4)c4sccc4n3)c3ccccc32)cc1Cl | 16.2 µM | 0.74 µM | 0.741 µM | > 100 µM | – | – | – | > 100 µM | – | > 100 µM | – | – | –
18 | CS(=O)(=O)N1CCN(Cc2cc3nc(-c4cccc5[nH]ncc45)nc(N4CCOCC4)c3s2)CC1 [PICTILISIB] | 0.66 µM | – | – | 73.8 µM | 6.9 µM | – | 2.9 µM | 0.27 µM | 1 µM | 7.77 µM | – | 1.8 µM | –
